# Compounds with a hit are over-represented: about 3.4% of the library has one in this group of screens.
# JNK3 blocker: JNK3 kinase activity inhibitors, primary screen, biochemical, human, purified enzyme | HTS | inhibition, % at 8 µM | 60,000 compounds, 0.61% hits; in the data active means inhibition above about 17%;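 further: 0% = DMSO and 100% = reference inhibitor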
# SF1 activator: activators of human SF-1, primary screen, cell-based, CHO-K1, Gal4-SF-1 LBD, luciferase luminescence; AID 522, 2006; activation, % at 10 µM; CHO-K1 Gal4-SF-1 LBD luciferase reporter; % increase over DMSO SF-1-specific signal; 65,000 compounds, 1.9% hits;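 active means activation above the mean activation of all tested compounds plus 3 SD, cut at about 50% in these data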
#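 Material: Gal4–SF-1 LBD one-hybrid luciferase reporter in CHO-K1 cells | Amount: 4,000 cells per well | Compound dosing: 10 µM single point, 1% DMSO | Schedule: 20 h compound treatment, 37 °C | Measured by: SteadyLite luciferase luminescence | Evaluation: Percent activation versus DMSO | Control set: DMSO-treated SF-1-transfected cells as negative, DMSO-treated mock-transfected cells lacking SF-1 as background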
# PKA kinase inh: inhibitors of human PKA kinase activity, primary screen, biochemical, ATP-depletion luminescence, Kemptide substrate; cAMP-dependent protein kinase catalytic subunit alpha (Homo sapiens), P17612; inhibition, % at 6 µM; 65,000 compounds, 0.1% hits; AID 524, 2006; PKA Kemptide phosphorylation, Kinase-Glo ATP luminescence;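 active means inhibition above the screen-wide mean inhibition plus 3 SD, cut at about 21% in these data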
# WNV protease inh: inhibitors of WNV NS2B-NS3 protease, primary screen, biochemical, fluorogenic substrate. 65,000 compounds, 0.18% hits. Genome polyprotein (West Nile virus), P06935. fluorogenic substrate Ex360/Em465; active compounds read low. z-score (no concentration beside the values). AID 577, 2007; in the data active means z-score below about -3
# ROCK2 blocker: inhibitors of human ROCK2 kinase, primary screen, biochemical, high-throughput, luminescence; Rho-associated protein kinase 2 (Homo sapiens), O75116; 60,000 compounds, 0.35% hits; AID 604, 2007; purified ROCK2, Kinase-Glo ATP depletion luminescence; inhibition, % at 6 µM;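 active means inhibition above the screen-wide mean inhibition plus 3 SD, cut at about 18% in these data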;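 further: plate controls were DMSO wells for no effect and Y-27632 control wells after no-enzyme background subtraction for full effect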
# RORa activator: activators of orphan receptor RORA, primary screen, cell-based, luminescence; Nuclear receptor ROR-alpha (Homo sapiens), P35398; 65,000 compounds, 1.5% hits; CHO-K1 Gal4-RORA LBD luciferase reporter; percent increase over mock-subtracted basal signal; activation, % at 10 µM;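 active means activation above the mean of all tested compounds plus 3 SD, cut at about 49% in these data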;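 further: 0% = DMSO-treated RORA cells and 100% = added signal equal to DMSO minus mock-transfected cells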
# Target sequence (P35398 whole entry, looked up, the tested form may be a part): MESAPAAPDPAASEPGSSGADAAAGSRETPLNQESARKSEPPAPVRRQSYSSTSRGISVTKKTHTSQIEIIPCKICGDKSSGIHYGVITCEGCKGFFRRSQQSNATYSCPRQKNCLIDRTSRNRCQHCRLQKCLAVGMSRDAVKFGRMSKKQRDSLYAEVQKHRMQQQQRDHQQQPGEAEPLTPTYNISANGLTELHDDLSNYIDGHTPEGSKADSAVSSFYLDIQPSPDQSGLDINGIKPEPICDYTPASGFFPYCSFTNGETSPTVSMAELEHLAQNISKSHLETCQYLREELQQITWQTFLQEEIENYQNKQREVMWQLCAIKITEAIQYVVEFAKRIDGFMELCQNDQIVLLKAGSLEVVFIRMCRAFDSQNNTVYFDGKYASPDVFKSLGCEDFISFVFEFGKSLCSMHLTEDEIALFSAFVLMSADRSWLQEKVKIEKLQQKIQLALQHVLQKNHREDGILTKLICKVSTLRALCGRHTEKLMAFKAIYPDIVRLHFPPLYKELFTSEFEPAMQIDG
# Starred values were filed as active, the others as inactive; . = no result given.
SMILES,JNK3 blocker,SF1 activator,PKA kinase inh,WNV protease inh,ROCK2 blocker,RORa activator
Fc1ccccc1CSc1nnc(-c2cccs2)o1,-0.1,92.0*,6.5,-0.08,5.5,50.3*
CN=Cc1cc(-c2ccccc2)sc1O,-26.1,55.6*,9.8,-0.38,4.5,26.7
CCn1cc(C(=O)NCCCN(C)c2ccccc2)c(=O)c2cc(S(=O)(=O)N(C)C)ccc21,-4.0,1.4,6.8,0.22,3.9,20.0
O=C(Nc1ccc(-c2nc3ccccc3[nH]2)cc1)c1ccco1,-2.1,77.5*,-6.3,1.42,-7.7,34.1
C=CCN(CC=C)S(=O)(=O)c1ccc2nc(NC(=O)C(C)C)sc2c1,-3.0,19.9,0.8,-1.14,0.3,60.0*
CCCC(=O)Nc1ccc2oc(-c3ccc(OC)c(Br)c3)nc2c1,-8.3,62.1*,10.4,-0.18,5.4,79.6*
COc1ccc(C(=O)N(Cc2ccco2)C(C(=O)NC2CCCC2)c2ccc(O)cc2)cc1OC (stereo not given),-0.1,5.4,8.4,-0.34,6.0,-2.0
O=C(NC1CCCCC1)Nn1c(-c2ccccc2)nc2ccccc2c1=O,-6.3,-7.4,3.7,-0.69,4.9,-13.8
CCc1ccc(C(=O)N2CCCC2)s1,2.6,10.7,9.5,2.08,7.0,-5.6
CCCCCCC(=O)c1c(C)[nH]c(C(=O)OCC)c1C,2.8,52.8*,6.1,0.23,7.3,9.1
Cc1cc(C)cc(N2CC34C=CC(O3)C(C(=O)OCC(=O)NCc3ccco3)C4C2=O)c1 (stereo not given),1.5,-3.8,-1.3,-0.15,8.4,-14.2
CC1CC(=O)C=C(O)C1C(=O)OC(C)(C)C (stereo not given),-7.2,-8.4,-4.8,-0.8,0.1,-18.8
CC(C)n1nc(C(=O)OCC(=O)N(C)C2CCS(=O)(=O)C2)c2ccccc2c1=O (stereo not given),21.3*,6.7,-0.4,1.12,-0.4,-26.1
COc1ccc(S(=O)(=O)n2nc(OC(=O)c3ccco3)cc2N)cc1,-1.8,6.4,-6.7,-7.66*,-3.6,-4.5
CCN1C(=O)N(CC)C(O)(c2ccccc2)C1(O)c1ccccc1 (stereo not given),-2.9,-3.7,-6.7,-0.14,34.0*,7.9
Cc1cc(C(=O)COC(=O)CCC(=O)c2ccc3c(c2)OCCO3)c(C)n1Cc1ccco1,-0.9,2.4,11.9,0.2,6.5,3.3
O=C(c1cc(-c2ccc3c(c2)OCO3)on1)N1CCN(c2ccc(F)cc2)CC1,-1.1,4.8,3.7,0.5,3.4,-8.9
c1ccc(Cc2nn3c(-c4ccncc4)nnc3s2)cc1,5.9,-1.0,5.7,-0.11,1.5,-25.7
O=C(c1cc(-c2ccc3c(c2)OCO3)on1)N1CCN(c2ccccc2)CC1,-9.4,36.0,-0.6,0.38,3.7,69.7*
COCCN1C(=O)c2ccccc2C(C(=O)NCCCN2CCCC2=O)C1c1c[nH]c2ccccc12 (stereo not given),4.7,14.0,3.0,1.5,6.0,15.1
COc1ccc(-c2nc(C#N)c(NCCc3ccccc3)o2)cc1OC,-3.5,77.7*,0.2,1.78,-1.5,69.6*
O=C(COC(=O)c1ccc(S(=O)(=O)N2CCCC2)cc1)NCc1ccccc1,-1.7,3.0,3.0,-0.84,5.9,-5.8
O=C(O)c1cc(NCc2ccc3c(c2)OCO3)ccc1N1CCOCC1,2.4,-0.8,7.2,-0.91,50.6*,-23.1
Cc1cnc(NC(=O)C(C)N2C(=O)C3CC=CCC3C2=O)s1 (stereo not given),6.4,-6.1,1.8,-3.41*,2.1,0.6
Cc1c(C(=O)OC2CCCC2)[nH]c2c1C(=O)CC(c1ccco1)C2 (stereo not given),6.0,-43.7,-10.3,-0.2,-1.8,-40.8
SMILES,JNK3 blocker,SF1 activator,PKA kinase inh,WNV protease inh,ROCK2 blocker,RORa activator
COC(=O)C1=C(N)Oc2cc(C)n(CC3CCCO3)c(=O)c2C1c1ccccc1OC (stereo not given),7.1,-3.2,5.9,-0.91,3.6,-6.0
CCCC(=O)Nc1ccc(-c2nc3cc(C)ccc3o2)cc1,-3.4,-25.9,7.5,-0.03,4.7,-28.6
Cc1ccc(-c2csc(NC(=O)c3ccno3)n2)cc1,.,27.9,-3.8,-1.09,.,60.3*
CCN1CCN(c2cc(C)c3cc(NC(=O)c4cnccn4)ccc3n2)CC1,-4.8,9.2,8.6,0.21,3.8,6.0
COC(=O)c1[nH]c2ccc(C)cc2c1NC(=O)CN1CCCCC1C (stereo not given),-8.3,-21.1,2.7,0.73,3.2,-9.8
O=C(NCc1ccccc1)NC1CCCCC1,2.6,28.5,5.4,1.47,0.6,38.5
c1ccc(CSc2nnc(-c3cccs3)o2)cc1,-2.1,52.1*,2.5,-1.34,6.3,49.9*
COCC(C)NC(=O)c1noc2c1CCc1cc(OC)ccc1-2 (stereo not given),-2.2,67.6*,11.2,-0.59,0.8,6.2
CCc1nnc(NC(=O)CSc2nc3c(cc2C#N)CCCC3)s1,1.8,78.5*,11.8,0.55,10.8,48.4
CN(C)c1nc2c(c(=O)[nH]c(=O)n2C)n1Cc1ccccc1Br,1.1,-0.9,7.3,-0.01,4.3,8.2
Cn1c(=O)c2c(nc(SCc3ccccn3)n2C)n(C)c1=O,-5.4,-14.7,-5.6,-2,-3.5,-4.4
c1ccc(CCc2nn3c(Cc4ccccc4)nnc3s2)cc1,-0.6,-2.3,5.2,0.74,8.1,-8.6
COCCNC(=O)c1noc2c1CCc1cc(OC)ccc1-2,1.6,72.0*,10.2,-0.7,2.1,36.5
Cc1cccc2nc(CSCc3ccco3)cn12,8.1,55.3*,0.7,0.64,0.1,45.8
CCCc1cc(C(=O)NCc2ccc(OC)cc2)no1,1.5,29.1,6.7,0.33,2.6,49.4*
COc1cc(OC)cc(C(=O)N2c3ccc(F)cc3CCC2C)c1 (stereo not given),4.4,-1.8,8.2,-0.06,1.7,-14.5
COC(=O)C1=C(N)Oc2cc(N(C)C)ccc2C1c1ccccc1OC (stereo not given),5.4,11.2,8.2,-0.05,3.5,49.2*
COc1ccc2ncn(-c3ccccc3)c2c1,29.9*,-5.2,11.0,1.45,-1.7,-30.2
CC(=O)N(C)c1ccc(NC(=O)c2ccco2)cc1,-3.8,49.9*,-0.6,0.65,-0.5,33.3
Cc1cc(Br)c2c(c1)=C(c1sc(N3CCCCCC3)nc1O)C(=O)N=2,5.7,50.3*,3.4,-0.95,3.7,33.9
O=C(CSc1ncn[nH]1)Nc1nc(-c2ccccc2)ns1,-1.1,54.6*,3.6,1.37,4.7,37.8
O=C1c2ccccc2C(=O)N1Cc1ccco1,3.0,-3.0,10.9,-0.01,6.5,0.1
COC(=O)CNC(=O)c1nn(-c2cccc(OC)c2)c(=O)c2ccccc12,-1.4,4.6,9.1,1.12,8.3,-10.5

# Screening data as filed in PubChem.
